Results on two compounds are retold here after ChEMBL document CHEMBL5236619, “Design and Optimization of 1H-1,2,3-Triazole-4-carboxamides as Novel, Potent, and Selective Inverse Agonists and Antagonists of PXR” (J Med Chem, 2022).

Each structure is given as a SMILES string. Active and inactive are the calls of the source. The rule behind the calls is not given here.

For one series, the system named is HEK-293T. Description: Cytotoxicity against HEK293T cells assessed as reduction in cell viability measured after 24 to 72 hrs by celltiter-glo luminescent cell viability assay. In kind it is toxicity, cell-based. The settings on record: human, time 24-72 hrs. The method, boiled down:
(§1)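 Cells seeded at 2,500 per well for 1-day or 5,000 per well for 3-day exposure. Viability read by CellTiter-Glo luminescence. Staurosporine (56 μM) set as 100% cytotoxicity. Each concentration run in quadruplicate, at least three times. % cytotoxicity plotted and fitted to a sigmoidal dose–response curve. Means and SDs from three independent experiments.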
For orientation: In ATP-based viability assays light output follows the ATP content of the culture.

Another series has as its system HepaRG. Description: Cytotoxicity against human HepaRG cells assessed as reduction in cell viability measured after 24 to 72 hrs by celltiter-glo luminescent cell viability assay. In kind it is toxicity, cell-based. The settings on record: time 24-72 hrs. The method, boiled down: as §1
The test system of series [1] is HepG2. As to the kind of experiment: Cytotoxicity against human HepG2 cells assessed as reduction in cell viability measured after 24 to 72 hrs by celltiter-glo luminescent cell viability assay. The series is classed as toxicity, cell-based. To be noted: time 24-72 hrs. The method, boiled down:
as §1

In series [2] the target is T1, Nuclear receptor subfamily 1 group I member 2 (Homo sapiens, UniProt O75469).
T1 sequence (O75469 whole entry): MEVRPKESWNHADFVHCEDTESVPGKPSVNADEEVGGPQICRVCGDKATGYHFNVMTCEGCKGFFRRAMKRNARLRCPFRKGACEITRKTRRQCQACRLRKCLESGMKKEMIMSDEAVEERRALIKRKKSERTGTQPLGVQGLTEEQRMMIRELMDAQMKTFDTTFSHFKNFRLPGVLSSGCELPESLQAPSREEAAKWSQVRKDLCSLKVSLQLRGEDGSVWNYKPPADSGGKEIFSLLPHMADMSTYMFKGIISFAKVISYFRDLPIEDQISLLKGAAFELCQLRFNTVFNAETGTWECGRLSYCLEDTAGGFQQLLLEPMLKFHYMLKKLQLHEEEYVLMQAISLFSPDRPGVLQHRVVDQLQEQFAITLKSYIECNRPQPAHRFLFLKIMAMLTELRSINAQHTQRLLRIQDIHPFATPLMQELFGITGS
Description: Agonist activity at human PXR in human HepG2 cells co-expressing luciferase gene under control of CYP3A4 promoter assessed as transcriptional activation at 30 uM incubated for 24 hrs by luminescence based analysis. To be noted: hepg2, 24 h. In kind it is cell-based.

Series [3] has as its target T2, Bile acid receptor (Homo sapiens) (UniProt Q96RI1).
T2 sequence (whole entry): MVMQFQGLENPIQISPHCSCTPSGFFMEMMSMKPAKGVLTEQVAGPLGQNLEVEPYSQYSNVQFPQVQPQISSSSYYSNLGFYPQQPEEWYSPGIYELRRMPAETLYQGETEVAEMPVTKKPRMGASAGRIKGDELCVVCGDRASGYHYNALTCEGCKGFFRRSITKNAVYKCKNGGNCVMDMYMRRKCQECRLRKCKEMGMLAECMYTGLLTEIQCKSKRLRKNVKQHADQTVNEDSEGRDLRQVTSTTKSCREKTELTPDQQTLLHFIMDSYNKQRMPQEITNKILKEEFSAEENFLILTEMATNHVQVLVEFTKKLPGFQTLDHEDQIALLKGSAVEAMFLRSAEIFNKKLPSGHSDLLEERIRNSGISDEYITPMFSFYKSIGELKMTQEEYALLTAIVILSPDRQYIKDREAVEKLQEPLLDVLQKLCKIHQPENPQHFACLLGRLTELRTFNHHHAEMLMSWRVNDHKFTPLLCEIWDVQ
As to the kind of experiment: Effect on FXR activity in GeneBLAzer FXR-UAS-bla HEK 293T cells by fluorescence based analysis. The series is classed as cell-based. The method, boiled down:
(§2)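 Run in agonistic mode (compound alone) or antagonistic mode (compound plus an agonist). Each concentration tested in quadruplicate, at least three times. % activation or % inhibition plotted against concentration, with EC50 or IC50 derived from a sigmoidal dose–response fit.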

Series [4] concerns the target T3, Vitamin D3 receptor (Homo sapiens) (UniProt P11473).
T3 sequence (whole entry): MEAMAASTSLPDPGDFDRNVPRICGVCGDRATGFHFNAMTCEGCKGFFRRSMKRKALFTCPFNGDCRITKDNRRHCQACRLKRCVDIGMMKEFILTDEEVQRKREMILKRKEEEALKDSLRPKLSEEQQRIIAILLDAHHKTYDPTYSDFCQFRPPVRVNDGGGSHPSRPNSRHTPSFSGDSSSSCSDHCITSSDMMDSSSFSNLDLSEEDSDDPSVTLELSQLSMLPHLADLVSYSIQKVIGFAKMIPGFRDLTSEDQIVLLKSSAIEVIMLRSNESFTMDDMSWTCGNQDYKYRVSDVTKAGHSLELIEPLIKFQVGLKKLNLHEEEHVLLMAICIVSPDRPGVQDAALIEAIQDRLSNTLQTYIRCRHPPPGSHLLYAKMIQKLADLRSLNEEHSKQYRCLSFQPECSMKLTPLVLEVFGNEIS
As to the kind of experiment: Effect on VDR activity in GeneBLAzer VDR-UAS-bla HEK 293T cells by fluorescence based analysis. In kind it is cell-based. The method, boiled down: as §2

Series [5] addresses T4, PXR (NR1I2) ligand binding domain (Homo sapiens, UniProt O75469).
T4 sequence (O75469 whole entry): T1 sequence (O75469 whole entry)
Description: Inhibition of BODIPY FL vindoline binding to recombinant human GST-tagged PXR LBD (111 to 434 residues) expressed in baculovirus infected insect cells at 10 uM incubated for 1 mins under shaking condition followed by 60 mins under dark condition by TR-FRET assay relative to control. To be noted: probe BODIPY FL vindoline, time 61 min.

Series [6] in a line: Cytotoxicity against […] Hepa1-6 cells assessed as reduction in cell viability measured after 24 to 72 hrs by celltiter-glo luminescent cell viability assay. To be noted: time 24-72 hrs. In kind it is toxicity, cell-based. The method, boiled down:
as §1

Series [7] addresses T5, Oxysterols receptor LXR-alpha (Homo sapiens) (UniProt Q13133).
T5 sequence (whole entry): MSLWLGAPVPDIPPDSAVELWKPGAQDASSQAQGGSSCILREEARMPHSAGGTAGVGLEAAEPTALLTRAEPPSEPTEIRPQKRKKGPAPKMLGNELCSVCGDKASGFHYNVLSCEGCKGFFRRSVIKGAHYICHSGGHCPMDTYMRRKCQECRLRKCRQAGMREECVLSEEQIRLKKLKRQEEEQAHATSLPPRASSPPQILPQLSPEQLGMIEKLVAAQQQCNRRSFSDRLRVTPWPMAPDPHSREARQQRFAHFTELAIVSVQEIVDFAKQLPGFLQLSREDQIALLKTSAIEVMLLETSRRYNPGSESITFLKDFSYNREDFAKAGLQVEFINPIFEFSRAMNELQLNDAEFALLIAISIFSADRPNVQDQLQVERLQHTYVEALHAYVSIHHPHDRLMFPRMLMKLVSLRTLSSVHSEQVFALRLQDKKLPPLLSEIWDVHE
Description: Effect on LXRalpha activity in GeneBLAzer LXRalpha-UAS-bla HEK 293T cells by fluorescence based analysis. The series is classed as cell-based. The method, boiled down: as §2

The subject of series [8] is HepG2. Description: Effect on CAR activity in human HepG2 cells co-expressing luciferase gene under control of CYP3A4 promoter by luciferase reporter assay. In kind it is cell-based.
The target in another series is T6, PXR (NR1I2) (Homo sapiens, UniProt O75469).
T6 sequence (O75469 whole entry): T1 sequence (O75469 whole entry)
Description: Inverse agonist activity at human PXR in human HepG2 cells co-expressing luciferase gene under control of CYP3A4 promoter assessed as inhibition in receptor basal activity at 10 uM incubated for 24 hrs by luminescence based analysis relative to control. In kind it is cell-based.

The target in series [9] is T7, Nuclear receptor subfamily 1 group I member 2 (Mus musculus, UniProt O54915).
T7 sequence (O54915 whole entry): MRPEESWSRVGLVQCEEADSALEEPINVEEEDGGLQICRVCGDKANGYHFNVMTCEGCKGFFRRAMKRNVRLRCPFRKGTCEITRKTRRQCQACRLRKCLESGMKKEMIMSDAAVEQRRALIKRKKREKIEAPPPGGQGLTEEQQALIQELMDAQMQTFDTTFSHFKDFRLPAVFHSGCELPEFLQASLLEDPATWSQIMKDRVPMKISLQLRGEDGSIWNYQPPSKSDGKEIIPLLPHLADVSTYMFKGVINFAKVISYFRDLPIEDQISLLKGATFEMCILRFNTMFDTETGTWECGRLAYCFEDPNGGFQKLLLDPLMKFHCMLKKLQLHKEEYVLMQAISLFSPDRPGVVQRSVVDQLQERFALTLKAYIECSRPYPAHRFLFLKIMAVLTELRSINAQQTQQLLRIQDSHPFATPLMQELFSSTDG
Description: Effect on mouse PXR activity by luciferase reporter assay. The method, boiled down: as §2
(In general: Reporter assays use an easily measured gene product as a stand-in for the process of interest.)

For series [10], the target named is T1, Nuclear receptor subfamily 1 group I member 2. As to the kind of experiment: Inverse agonist activity at human PXR in human HepG2 cells co-expressing luciferase gene under control of CYP3A4 promoter assessed as inhibition in receptor basal activity at 30 uM incubated for 24 hrs by luminescence based analysis. To be noted: hepg2, 24 h.
Series [11] shares this target. As to the kind of experiment: Inhibition of BODIPY FL vindoline binding to recombinant human GST-tagged PXR LBD (111 to 434 residues) expressed in baculovirus infected insect cells incubated for 1 mins under shaking condition followed by 60 mins under dark condition by TR-FRET assay.

A word on the inhibition: it is the change of the read-out against control, counted positive when it falls. With `CCC[C@H](C)Oc1ccc(C(C)(C)C)cc1NC(=O)c1nnn(-c2cc(OC)ccc2OC)c1C`, the Activity entry with HEK-293T is “Non-Toxic”; in the series on HepaRG it was “Non-Toxic”; with HepG2 [1] it was “Non-Toxic”; in series [2], “Not Active”; in [6], “Non-Toxic”; in [9], “Not Active”. The outcome (in series [3]; in series [4]; in series [7]; with HepG2 [8]) was inactive. Moreover, the inhibition at 1.017 h, 10 µM in series [5] is 87%. Moreover, the inhibition at 24 h, 10 µM on PXR (NR1I2) came to 125%.
What is called IC50 is the concentration needed to halve the response being measured. On to `CCC[C@H](C)Oc1ccc(C(C)(C)C)cc1NC(=O)c1nnn(-c2cc(C)ccc2OC)c1C`, for which the Activity result is “Non-Toxic” in the series with HEK-293T; “Non-Toxic” in the series with HepaRG; “Non-Toxic” in the series on HepG2 [1]; “Not Active” in series [2]; “Non-Toxic” in series [6]; “Not Active” in series [9]. The result (in series [3]; in [4]; in series [7]; in the series with HepG2 [8]) was inactive. The inhibition at 1.017 h, 10 µM in series [5] was 90%. The INH entry in [10] is recorded as “Not Active”. In addition, the IC50 in series [11] amounted to 4 nM.
